Measurements collected from several papers.
Protocols differ between the studies behind these lines.
Target: RAC-gamma serine/threonine-protein kinase (AKT3, Homo sapiens, UniProt Q9Y243)

N#CC1(c2ccccn2)CCN(Cc2cc(C(=O)O)c(=O)n3ccccc23)CC1 — remaining binding (cell-free assay, competition with immobilised ligand; 1 µM): 100%
COc1cc(Nc2ncc(F)c(Nc3ccc4c(n3)NC(=O)C(C)(C)O4)n2)cc(OC)c1OC — inhibition (binding, competition with immobilised ligand; 10 µM): 0%
Cn1cc(-c2cc(F)cc(N3CCn4c(cc5c4CCCC5)C3=O)c2CO)cc(Nc2ccc(N3CCN(C4COC4)CC3)cn2)c1=O — inhibition (enzyme activity, inhibitor; 0.1 µM): 5%
Nc1ncc(-c2nc(N3CCOCC3)nc(N3CCOCC3)n2)c(C(F)F)n1 — remaining binding (binding, competition with immobilised ligand; 10 µM): 59%
Cc1nn(C)cc1-c1nc2c(N3CCN(Cc4ccc(Cl)cc4)CC3)c(Cl)cnc2[nH]1 — remaining binding (binding, competition with immobilised ligand; 1 µM): 100%
COc1ncccc1-c1cnn2ccc(N3CCN(C(=O)OC(C)C)CC3)nc12 — remaining binding (binding, competition with immobilised ligand; 1 µM): 100%
CC(C)(C)c1cc(C=C(C#N)C#N)cc(Br)c1O — remaining activity (enzyme activity, inhibitor; 0.5 µM): 111%
Cn1cncc1[C@](O)(COc1ccc(C#N)cc1-c1ccc(OC(F)(F)F)cc1)c1ccc(C#N)cc1 — remaining binding (cell-free assay, competition with immobilised ligand; 1 µM): 100%
O=c1[nH]c2ccccc2n1C1CCN(Cc2ccc(-c3[nH]c4cc5ncnc5cc4nc3-c3ccccc3)cc2)CC1 — remaining signal (cell-free assay; 0.5 µM): 103%
Cn1cc(-c2cccc(N3CCc4c(sc5c4CC(C)(C)C5)C3=O)c2CO)cc(Nc2ccncn2)c1=O — inhibition (enzyme activity, inhibitor; 1 µM): 6%
